Bioassay records from PubChem BioAssay.
Efflux pump inh: antifungal efflux pump inhibition, Nile Red retention | S. cerevisiae Candida pump triplex | inhibition, % at 10 µM | hit rate 0.44% among 330,000;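 active means plate passing quality check with inhibition over a set limit, or well fluorescence over plate mean plus 4 SD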;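 further: Nile Red retained in pooled yeast measured as flow cytometry median fluorescence; higher means more Nile Red kept so more efflux inhibition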
TAG inh: reduces triacylglycerol accumulation in H9c2 cells. Nile Red lipid (TAG) fluorescence; cells loaded with 200 µM oleic acid. inhibition, % at 12.5 µM. hit rate 0.66% among 230,000. AID 651582;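 active means pattern-corrected inhibition of lipid staining of at least 50% with the nuclear-stain viability signal not falling by more than 50%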
SMARCA2 activ: SMARCA2 function activation, primary screen; MG213 cells, MMTV-luciferase reporter, dexamethasone, overnight; activation, % at 9.1 µM; hit rate 1% among 370,000; in the data active means activation above about 7.8%
TbMetRS inhib: blocks T. brucei methionyl-tRNA synthetase activity | hit rate 0.4% among 360,000 | inhibition, % at 11.9 µM | purified T. brucei MetRS, ATP depletion, Kinase-Glo luminescence | AID 624268;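 active means inhibition above a per-plate cutoff of the control wells' mean inhibition plus 3 SD, cut at about 5.5% in these data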
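Dosing: 11.9 µM single point; system: parasite MetRS enzyme; technique: luminescence of leftover ATP; times: 15 min enzyme-compound preincubation, 2 h reaction, 10 min detection, 25 °C; replicates: each compound tested once; read-out basis: percent inhibition relative to median high and low control wells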
AHR act: human AHR activation; P35869; AHR-responsive luciferase reporter cells, luminescence; activation, % at 5 µM; hit rate 2.5% among 320,000; AID 2796; in the data active means activation above about 47%
Target sequence (P35869 whole entry, looked up): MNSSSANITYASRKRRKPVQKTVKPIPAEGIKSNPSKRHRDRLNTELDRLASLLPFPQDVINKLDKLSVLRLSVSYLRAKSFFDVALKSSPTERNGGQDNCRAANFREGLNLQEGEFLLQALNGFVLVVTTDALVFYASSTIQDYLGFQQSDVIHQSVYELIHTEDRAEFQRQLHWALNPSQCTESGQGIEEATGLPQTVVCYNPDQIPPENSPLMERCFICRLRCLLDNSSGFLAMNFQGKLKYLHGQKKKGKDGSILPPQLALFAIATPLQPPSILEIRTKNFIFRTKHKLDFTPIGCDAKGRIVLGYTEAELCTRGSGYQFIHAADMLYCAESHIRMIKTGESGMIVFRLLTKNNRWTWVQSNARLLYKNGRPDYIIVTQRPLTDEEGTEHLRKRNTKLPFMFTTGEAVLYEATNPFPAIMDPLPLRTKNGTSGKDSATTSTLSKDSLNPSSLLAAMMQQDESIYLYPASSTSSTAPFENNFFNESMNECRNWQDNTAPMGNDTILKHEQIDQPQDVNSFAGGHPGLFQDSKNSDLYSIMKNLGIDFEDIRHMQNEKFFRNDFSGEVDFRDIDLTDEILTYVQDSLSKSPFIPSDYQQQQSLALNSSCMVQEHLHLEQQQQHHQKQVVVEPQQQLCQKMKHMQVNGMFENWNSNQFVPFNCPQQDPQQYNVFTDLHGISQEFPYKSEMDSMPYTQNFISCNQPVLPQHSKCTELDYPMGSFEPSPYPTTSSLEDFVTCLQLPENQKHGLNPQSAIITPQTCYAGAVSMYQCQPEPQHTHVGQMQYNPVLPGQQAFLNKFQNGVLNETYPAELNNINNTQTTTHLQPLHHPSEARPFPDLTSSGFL
AHR act cf: human AHR activation, confirmation. shares compounds with AHR act. hit rate 87% among 2,300. activation, % at 9 µM. human cells, AHR-responsive luciferase reporter, luminescence. AID 2845; in the data active means activation above about 49%;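 further: HepG2 hepatoma cells carrying a DRE-driven firefly luciferase reporter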
PXR act counter: activates human PXR in AHR activator counter-screen; shares compounds with AHR act; cell-based PXR reporter, luciferase luminescence; activation, % at 11.6 µM; hit rate 88% among 2,300; in the data active means activation above about 11%;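 further: human hepatoma DPX-2 cells expressing full-length human PXR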
Of the large screens only hits and unclear results are named; the others gave an inactive call (follow-up assays come after a bar, where shown). This is a sample that favours compounds with a hit; in the whole collection about 4.1% have one here.

COc1ccccc1NC(=O)c1ccc(C(=O)Nc2ccccc2OC)nc1	AHR act 84 | AHR act cf 103
CNC(=O)c1[nH]cnc1C(=O)Nc1ccc(Cl)cc1	AHR act 121 | AHR act cf 172 | PXR act counter 35
CC1(c2nnnn2C2CCCCC2)CCCC(=O)N1CCc1ccc(O)cc1 (stereo unspecified)	none (no result: Efflux pump inh, TAG inh, TbMetRS inhib, AHR act)
O=C(c1cc(C2CC2)on1)N(C1CCCCC1)C1CCCCC1	none (no result: Efflux pump inh, TAG inh, TbMetRS inhib, AHR act)
CN(C)S(=O)(=O)c1cccc(C(=O)Nc2cc(Cl)ccc2O)c1	AHR act 84 (no result: TAG inh) | AHR act cf inactive | PXR act counter 90
C/C(=N/NC(=S)Nc1cccc(C)c1)c1cccc([N+](=O)[O-])c1	AHR act 105.8 | AHR act cf 83.2 | PXR act counter 100.1
COc1ccc(NC(=O)c2ccc(Br)o2)cc1	none
Cc1ccc(/C=N/Nc2ccnc3cc(Cl)ccc23)c(C)c1	AHR act 87 (no result: TAG inh) | AHR act cf inactive | PXR act counter 16
CCNC(=O)C[C@H]1CC[C@H]2[C@@H](COc3ccc(NC(=O)c4ccc5c(c4)OCO5)cc3C(=O)N2C)O1	none (no result: Efflux pump inh, TAG inh, TbMetRS inhib, AHR act)
Cn1cccc1/C=N/n1c(-c2ccc(Cl)cc2Cl)n[nH]c1=S	none
S=C(Nc1ccccc1)c1nc2ccccc2s1	AHR act 124 | AHR act cf 142 | PXR act counter inactive
COC(=O)[C@]12C[C@H](CC(=O)NCCc3ccccc3OC)C(=O)N(Cc3cccc4ccccc34)C1=C[C@H](COCc1ccccc1)O[C@@H]2C	none (no result: Efflux pump inh, TAG inh, TbMetRS inhib, AHR act)
COc1ccc2c(c1)CNC2CS(=O)(=O)NCc1ccccc1 (stereo unspecified)	none (no result: Efflux pump inh, TAG inh, TbMetRS inhib, AHR act)
Cc1ccc(CSc2nc3ccccc3cc2C=O)cc1	AHR act 82 | AHR act cf 72 | PXR act counter 15
CCN(CC)c1ccc(/C=N/N(c2ccccc2)c2ccccc2)c(O)c1	AHR act 94 (no result: TAG inh) | AHR act cf 90 | PXR act counter 97
O=[N+]([O-])c1cc(-c2nc(-c3ccncc3)no2)cc([N+](=O)[O-])c1	AHR act 90 (no result: TAG inh) | AHR act cf 72
Cc1cccc(/C=N/NC(=O)Cc2ccc(Cl)cc2)c1O	AHR act 52
CSc1cccc(NC(=O)CCc2ccccc2)c1	none
CC(=O)Nc1cccc(OCC(=O)Nc2ccc(F)cc2)c1	AHR act 85 | AHR act cf 76
COC(=O)/C=c1/sc2nc3ccccc3n2c1=O	none (no result: TAG inh)
CN(C)CCCNc1oc(-c2ccccc2)nc1C#N	none
COc1nc(Nc2nc3ccccc3c(=O)[nH]2)nc2ccc(C)cc12	none
COc1ccc(-c2cc(-c3nnc(SCc4cccc5ccccc45)n3N)[nH]n2)cc1	none (no result: Efflux pump inh, TAG inh, TbMetRS inhib, AHR act)
COCCn1c(SCC(=O)Nc2cccc(NC(C)=O)c2)nc2c([nH]c3ccccc32)c1=O	AHR act 108 | AHR act cf 91 | PXR act counter 39
O=C(/C=C/c1ccc(Br)o1)Nc1nccs1	none
CCCCCCCCN1C(=O)[C@@H](CC(=O)NCCCOCCCC)C[C@@]2(C(=O)OC)C1=C[C@H](C(C)(C)C)O[C@@H]2C	none (no result: Efflux pump inh, TAG inh, TbMetRS inhib, AHR act)
CC(=O)Nc1ccc(/C=C/c2nc(-c3ccccc3O)n[nH]2)cc1	AHR act 80.5 (no result: TAG inh) | AHR act cf 103.8 | PXR act counter inactive
CC/C(=N\NC(=S)Nc1cccc(C)c1)c1ccccc1	AHR act 86.9 (no result: TAG inh) | AHR act cf 54.8 | PXR act counter 24.1
CCn1c(SCC(=O)NCCc2ccccc2)nc2c([nH]c3ccccc32)c1=O	AHR act 109 | AHR act cf 86 | PXR act counter 168
S=c1[nH]nc(-c2ccccc2)n1/N=C/c1cccs1	none (no result: TAG inh, SMARCA2 activ)
O=C(/C=C/c1ccccn1)c1cc(Cl)cc(Cl)c1O	AHR act 83 | AHR act cf 113 | PXR act counter 219
C=CCc1c(C)nc(SC)nc1Nc1ccc(C(C)=O)cc1	AHR act 82.6 | AHR act cf 73.0 | PXR act counter 119.6
CC(C)c1ccc(NC(=O)c2ccc(Br)o2)cc1	AHR act 98.8 | AHR act cf 106.5 | PXR act counter 35.1
Oc1c(C(c2ccc(F)cc2)N2CCc3ccccc3C2)sc2ncnn12 (stereo unspecified)	AHR act 96.3 | AHR act cf 77.7 | PXR act counter 33.5
CCCCN(CCCC)CCCNC(=O)Cn1cc(C)c(=O)[nH]c1=O	none (no result: Efflux pump inh, TAG inh, TbMetRS inhib, AHR act)
CCn1c2ccccc2c2cc(NC(=O)CSc3nnc(C4CC4)n3Cc3ccco3)ccc21	AHR act 112 | AHR act cf 56 | PXR act counter 171
Cc1c(NS(=O)(=O)c2cc(C(=O)NCc3ccco3)cc(Cl)c2Cl)c(=O)n(-c2ccccc2)n1C	AHR act 96.7 | AHR act cf 101.9 | PXR act counter 200.9
CC(C)(C)OC(=O)NCc1cc(F)ccc1/C=C/S(=O)(=O)NC1CCCC1	none (no result: Efflux pump inh, TAG inh, TbMetRS inhib, AHR act)
O=C1N(Cc2ccccc2)c2ccccc2C12CCCc1oc(CCc3ccccc3)nc12 (stereo unspecified)	none (no result: Efflux pump inh, TAG inh, TbMetRS inhib, AHR act)
CCOc1ccccc1N=CC1=C(O)CC(c2ccccc2)CC1=O (stereo unspecified)	none
COc1ccc(/C=N\NC(=O)c2ccccc2OC)cc1COc1ccccc1C	AHR act 96 | AHR act cf 109 | PXR act counter 35
O=c1[nH]c(-[n+]2ccc3ccccc3c2)c(/C=N/N=C(\[O-])c2ccccc2)s1	AHR act 83.7 (no result: TAG inh) | AHR act cf 49.7 | PXR act counter 20.4
Cc1ccccc1CSc1nc2[nH]ncc2c(=O)[nH]1	none (no result: TAG inh)
CC(C)(C)c1ccc(-c2nnc(SCC(=O)Nc3ccccc3-c3ccccc3)n2Cc2ccco2)cc1	none (no result: Efflux pump inh, TAG inh, TbMetRS inhib, AHR act)
CCn1c(SCC(=O)NN=Cc2cccc(OCc3ccccc3)c2)nnc1-c1ccc(OC)c(OC)c1	none (no result: Efflux pump inh, TAG inh, TbMetRS inhib, AHR act)
CNC(=O)c1c(NC(=O)c2nc3ccccc3s2)sc2c1CCC2	AHR act 112 (no result: SMARCA2 activ) | AHR act cf 79 | PXR act counter 29
C[C@H]1[C@H](c2ccccc2)Oc2cccc(NCCc3ccccc3)c2S(=O)(=O)N1Cc1cccc(F)c1	none (no result: Efflux pump inh, TAG inh, TbMetRS inhib, AHR act)
CC(=O)c1sc(-c2ccccn2)nc1C	none (no result: TAG inh, SMARCA2 activ, TbMetRS inhib)
COc1ccc(-c2nc3cnccn3c2Nc2ccc3c(c2)OCO3)cc1	AHR act 105.1 | AHR act cf 85.5 | PXR act counter 144.3
COC(=O)C1=C(C)N(C)C(=NCc2cccc(C(F)(F)F)c2)NC1c1ccc(F)cc1 (stereo unspecified)	none (no result: Efflux pump inh, TAG inh, TbMetRS inhib, AHR act)
Cc1ccc(-c2[nH]ncc2C(=O)c2cccc(F)c2)c(O)c1	none (no result: TAG inh)
Cc1nnc(NC(=O)CSc2ccc3nnc(-c4ccccn4)n3n2)s1	none
CCCOc1ccccc1-c1nc2c([nH]1)c(=O)[nH]c(=O)n2C	AHR act 137.1 | AHR act cf 79.0 | PXR act counter 34.3
Cc1nc(NCCc2ccc(F)cc2)c(C#N)c(C)c1[N+](=O)[O-]	AHR act 108 (no result: TAG inh) | AHR act cf 113 | PXR act counter 24
O=C(CSc1ncn[nH]1)N1N=C2/C(=C/c3ccccc3)CCCC2C1c1ccccc1 (stereo unspecified)	AHR act 98 | AHR act cf 88 | PXR act counter 74
Nc1nc(-c2ccccc2)nc2sc3c(c12)CCCC3	AHR act 92.4 | AHR act cf 88.8 | PXR act counter 54.5
